One block for each molecule: values may come before it.
What was measured:
TLR2 [1] = biological target: T1, TLR2 (Homo sapiens, UniProt O60603); experiment: QUANTI-blue SEAP assay, Pam3CSK4-stimulated HEK-Blue hTLR2 cells; assay type: cell-based
Summary of the method: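 HEK-Blue hTLR2 cells (4 × 10^4 per well) were grown 24 h at 37 °C, 5% CO2 in DMEM with 10% FBS, then given fresh medium. Graded test compound and Pam3CSK4 (100 ng/mL) were added for 24 h. Supernatant was mixed 1:1 with QUANTI-Blue, shaken in the dark, and OD620 read at 15–30 min.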

TLR2/6 = TLR2/6 (Homo sapiens, UniProt O60603); experiment: SEAP signaling induced by Pam2CSK4 in HEK-Blue hTLR2 cells; assay type: cell-based; conditions: Pam2CSK4 100 ng/mL, 24 h
TLR2/6, sequence (O60603 21-784): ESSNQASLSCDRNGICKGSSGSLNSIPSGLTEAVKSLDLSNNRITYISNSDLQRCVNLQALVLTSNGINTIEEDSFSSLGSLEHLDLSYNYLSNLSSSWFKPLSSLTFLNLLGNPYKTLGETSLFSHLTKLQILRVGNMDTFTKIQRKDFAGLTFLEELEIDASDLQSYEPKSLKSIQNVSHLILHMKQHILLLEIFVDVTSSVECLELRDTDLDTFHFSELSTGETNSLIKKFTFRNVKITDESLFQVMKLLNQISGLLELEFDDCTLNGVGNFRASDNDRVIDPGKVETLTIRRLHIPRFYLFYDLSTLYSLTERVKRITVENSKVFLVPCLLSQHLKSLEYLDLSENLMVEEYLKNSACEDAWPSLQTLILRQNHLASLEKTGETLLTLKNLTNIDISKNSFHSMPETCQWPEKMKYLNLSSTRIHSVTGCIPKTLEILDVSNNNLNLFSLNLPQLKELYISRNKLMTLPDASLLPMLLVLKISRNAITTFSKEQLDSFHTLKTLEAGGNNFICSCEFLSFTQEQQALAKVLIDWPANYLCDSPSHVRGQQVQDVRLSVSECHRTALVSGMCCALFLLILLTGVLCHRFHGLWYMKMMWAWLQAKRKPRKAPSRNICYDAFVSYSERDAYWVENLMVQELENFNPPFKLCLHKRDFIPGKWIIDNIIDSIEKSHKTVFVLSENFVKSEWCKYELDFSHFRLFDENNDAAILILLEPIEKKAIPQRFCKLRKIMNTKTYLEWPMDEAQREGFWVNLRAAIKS

HEK-Blue hTLR2 cells = experiment: Cell toxicity assay; assay type: cell-based, human; conditions: 24 h, CCK-8
Summary of the method: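 HEK-hTLR2 cells were seeded at 3 × 10^4 per well in DMEM with 10% FBS and left overnight at 37 °C. Graded concentrations of test compound were added for 24 h at 37 °C. CCK-8 was then added for 1–4 h at 37 °C and absorbance read at 450 nm.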

Water solubility = assay type: physicochemical
[2] = tested on: healthy human peripheral blood mononuclear cells (PBMCs); experiment: Cytokines ELISA, Pam3CSK4-treated PBMCs; assay type: cell-based; conditions: 5 μmol/L, Pam3CSK4 100 ng/mL, 24 h
Summary of the method: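 Human PBMCs were seeded at 0.5 × 10^6 per well in RPMI 1640 with 10% FBS. Test compound plus Pam3CSK4 (100 ng/mL) was added for 24 h at 37 °C, 5% CO2. Supernatants were stored at −80 °C, then assayed by sandwich ELISA with recombinant cytokine standards, in triplicate.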

TLR4 [3] = experiment: Cytokines ELISA, LPS-treated peritoneal macrophages and THP-1 cells; assay type: cell-based, human and murine; conditions: LPS 100 ng/mL, 24 h
Summary of the method: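 Thioglycolate-elicited peritoneal macrophages from C57BL/6 mice were seeded at 0.5 × 10^6 per well in RPMI 1640 with 10% FBS. THP-1 cells (2.5 × 10^5 cells/mL) were differentiated with 100 nmol/L PMA for 24 h, washed and rested 24 h in fresh medium. Both cell types received LPS (100 ng/mL) plus graded test compound for 24 h at 37 °C. Supernatants were frozen at −80 °C and cytokines quantified by sandwich ELISA against recombinant standards, in triplicate.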

[4] = tested on: primary murine peritoneal macrophages; experiment: Nitric oxide; assay type: cell-based, mouse; conditions: 10 μmol/L; Pam3CSK4 100 ng/mL, IFN-γ 40 ng/mL
Summary of the method: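 Thioglycolate-elicited peritoneal macrophages from 6–8-week C57BL/6 mice were seeded at 1 × 10^6 per well. Cells were exposed to IFN-γ (40 ng/mL) and Pam3CSK4 (100 ng/mL) with test compound for 48 h. Nitrite was read at 570 nm against a sodium nitrite standard curve.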

TLR2 [5] = biological target: T1, TLR2; experiment: Surface plasmon resonance, hTLR2; assay type: binding
Summary of the method: (§1)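 For SPR chip coating, human TLR2 was expressed in insect H5 cells and diluted in PBS to 1 mg/mL. Commercial human TLR4 protein was diluted in PBS to 0.1 mg/mL.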

TLR4 [6] = biological target: T2, TLR4 (Homo sapiens, UniProt O00206); experiment: Surface plasmon resonance, hTLR4; assay type: binding; conditions: SPR
Summary of the method: as §1
Target sequence in this assay (O00206 24-631 limits assumed): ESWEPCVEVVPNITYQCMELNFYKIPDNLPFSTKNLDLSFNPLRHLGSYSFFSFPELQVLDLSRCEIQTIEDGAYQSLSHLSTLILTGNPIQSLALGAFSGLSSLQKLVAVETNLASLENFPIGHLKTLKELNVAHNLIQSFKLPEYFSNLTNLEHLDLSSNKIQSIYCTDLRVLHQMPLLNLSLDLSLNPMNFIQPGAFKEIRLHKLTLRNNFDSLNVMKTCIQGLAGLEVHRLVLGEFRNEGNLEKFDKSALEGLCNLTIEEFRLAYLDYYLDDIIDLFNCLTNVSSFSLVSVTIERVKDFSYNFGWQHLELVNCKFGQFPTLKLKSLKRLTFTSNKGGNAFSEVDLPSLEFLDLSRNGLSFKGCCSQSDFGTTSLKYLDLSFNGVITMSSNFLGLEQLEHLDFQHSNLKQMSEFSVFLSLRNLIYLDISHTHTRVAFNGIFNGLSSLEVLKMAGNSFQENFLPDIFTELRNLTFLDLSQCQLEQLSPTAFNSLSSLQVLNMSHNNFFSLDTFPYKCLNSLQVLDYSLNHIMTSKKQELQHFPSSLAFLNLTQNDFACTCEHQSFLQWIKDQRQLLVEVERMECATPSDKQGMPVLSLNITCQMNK

TLR2 [7] = biological target: T1, TLR2; experiment: Cellular thermal shift assay, TLR2; assay type: binding; conditions: 20 μmol/L, THP-1 cells, 45 to 53 °C, especially at 51 °C
TLR4 [8] = biological target: T2, TLR4; experiment: Cellular thermal shift assay, TLR4; assay type: binding; conditions: 20 μmol/L, THP-1 cells
Target sequence in this assay (O00206 24-839): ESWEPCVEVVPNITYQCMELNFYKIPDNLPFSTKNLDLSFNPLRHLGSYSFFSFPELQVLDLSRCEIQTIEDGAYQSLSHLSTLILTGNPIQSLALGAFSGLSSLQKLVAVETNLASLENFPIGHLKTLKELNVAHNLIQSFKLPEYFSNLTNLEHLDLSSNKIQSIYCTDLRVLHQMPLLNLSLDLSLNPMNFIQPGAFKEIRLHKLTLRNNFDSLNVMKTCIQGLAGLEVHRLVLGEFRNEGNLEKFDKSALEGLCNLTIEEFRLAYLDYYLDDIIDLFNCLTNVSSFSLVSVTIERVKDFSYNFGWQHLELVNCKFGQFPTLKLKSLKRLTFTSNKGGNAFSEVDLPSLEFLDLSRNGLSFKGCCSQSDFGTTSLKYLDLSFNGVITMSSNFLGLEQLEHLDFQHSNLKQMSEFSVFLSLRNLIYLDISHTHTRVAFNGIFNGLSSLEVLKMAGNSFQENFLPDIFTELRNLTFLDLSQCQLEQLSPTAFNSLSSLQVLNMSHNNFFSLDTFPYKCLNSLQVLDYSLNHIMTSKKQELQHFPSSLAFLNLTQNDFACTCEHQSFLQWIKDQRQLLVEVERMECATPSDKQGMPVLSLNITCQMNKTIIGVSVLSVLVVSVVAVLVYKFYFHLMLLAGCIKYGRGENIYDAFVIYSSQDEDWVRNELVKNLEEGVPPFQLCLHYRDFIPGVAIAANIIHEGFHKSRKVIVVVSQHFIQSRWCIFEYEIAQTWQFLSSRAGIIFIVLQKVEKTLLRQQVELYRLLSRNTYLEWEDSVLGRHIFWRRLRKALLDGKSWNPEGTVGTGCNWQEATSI

TLR2 [9] = biological target: T1, TLR2; experiment: Competitive combination assay with Rhodamine-Pam3CSK4; assay type: cell-based; conditions: 1 μmol/L, Rhodamine-Pam3CSK4 800 ng/mL, 4 h
Summary of the method: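 HEK-hTLR2 cells (3 × 10^4 per well) were seeded in DMEM with 10% FBS and left overnight. Medium was replaced with DMEM containing 800 ng/mL rhodamine-Pam3CSK4 and 1 μmol/L test compound for 4 h. After three PBS washes, nuclei were stained with DAPI for 5 min, cells were washed again and imaged by confocal microscopy.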

[10] = tested on: mouse primary peritoneal macrophage; experiment: Peritoneal macrophage phenotype assay; assay type: cell-based; conditions: 10 μmol/L
Summary of the method: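 Peritoneal macrophages were plated at 1 × 10^6 per well in RPMI 1640 with 10% FBS and left overnight. Cells were treated for 24 h with medium, Pam3CSK4 (100 ng/mL) + IFN-γ (40 ng/mL), or LPS (100 ng/mL) + IFN-γ (40 ng/mL), each with test compound. Cells were trypsinised, stained 30 min for CD86 and CD11b, and analysed by flow cytometry.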

mouse primary BMDCs = experiment: BMDCs activation assay; assay type: cell-based; conditions: 10 μmol/L
Summary of the method: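 BMDCs were generated from femur and tibia marrow of C57BL/6 mice and collected on day 7. They were seeded at 5 × 10^5 per well in RPMI 1640 with 10% FBS and left overnight. Cells then received Pam3CSK4 (300 ng/mL) or LPS (100 ng/mL) plus test compound for 24 h. Harvested cells were stained 30 min for CD86, CD80 and CD11c and read by flow cytometry.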

C57Bl/6 mice [11] = experiment: Carrageenan-induced paw edema model; assay type: in vivo, mouse; conditions: at 4 h; for paw swelling (measured by volume): ip prior to carrageenan
Summary of the method: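 Male C57Bl/6 mice (6–8 weeks) were randomised into four groups of six. Saline, indomethacin (10 mg/kg ip) or test compound (5 mg/kg ip) was given 1 h before 50 μL 1% carrageenan was injected into the right hind plantar paw. Paw volume was read by plethysmometer at baseline and at 1, 4, 8 and 24 h. At 4 h, paws were weighed and homogenised in 0.5% HTAB phosphate buffer (pH 6.0); supernatant triplicates were assayed with 3,3′-dimethoxybenzidine/1% H2O2 for MPO.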

C57Bl/6 mice [12] = experiment: DSS-induced colitis; assay type: in vivo, mouse; conditions: for weight loss: oral administration, Day 8
Summary of the method: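 Colitis was induced with 3.5% DSS in drinking water for 5 days (not in controls), followed by normal water. From Day 2, test compound (5 or 25 mg/kg), dexamethasone (25 mg/kg) or vehicle was given orally. Body weight was recorded daily and mice were killed on Day 8. Colon was lysed in RIPA with protease/phosphatase inhibitors by sonication at 4 °C and spun at 12,000×g for 30 min. IL-6 and TNF-α were measured by ELISA on BCA-equalised protein.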

C57Bl/6 mice [13] = experiment: Cecum ligation and puncture sepsis model; assay type: in vivo, mouse; conditions: oral 5 and 25 mg/kg 1 h before CLP; serum and lung tissue, 8 h
Summary of the method: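 Male C57Bl/6 mice aged 6–8 weeks were used for polymicrobial sepsis by CLP. Test compound was given orally 1 h before surgery; sham-operated mice received the same volume of saline. Serum and lung tissue were taken 8 h after surgery for ELISA.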

[14] = Pharmacokinetics in rat plasma; assay type: in vivo; conditions: for AUC: rat plasma; for AUC / half-life: n = 5; for half-life: t1/2, rat plasma
KM mice = experiment: Toxicity studies in vivo; design: species or system mouse; conditions: 250 mg/kg oral on Day 1, 3 and 5; Day 7
Summary of the method: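 Male and female KM mice (6–8 weeks) were split into control and treated groups of 10 (half male). Test compound was given orally on Days 1, 3 and 5; controls received the same volume of solvent. Body weight was recorded daily. On Day 7, mice were killed and tissues taken for H&E pathology.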

T1 sequence (O60603 21-784): as the sequence (O60603 21-784) above

SMILES: COc1ccc2c(=O)oc3c(OC)cc(CC(O)CN(C)C)c4c(=O)oc1c2c34 (stereo not drawn) [SMU-Y6]
IC50 (TLR2 [1]): 110 ± 40 nM | improvement of activity compared with Taspine (TLR2 [1]; vs Taspine): 10 fold | SEAP signaling induced by Pam2CSK4 (TLR2/6): suppressed the SEAP signaling | cytotoxicity compared with Taspine (HEK-Blue hTLR2 cells): reduced toxicity | water solubility relative to Taspine (Water solubility; vs Taspine): 20 times | release of IL-1β [2]: completely inhibited | release of TNF-α [2]: completely inhibited | inhibitory activity with regards to TLR4 (TNF-α, IL-6) (TLR4 [3]): little or even no inhibitory activity | production of NO induced by Pam3CSK4 [4]: significantly reduced | Kd (TLR2 [5]): 180 nM | time to complete dissociation from TLR2 protein (TLR2 [5]; SPR): 500 s | binding signal to recombinant hTLR4 protein (TLR4 [6]): did not detect a binding signal | thermal stabilization of TLR2 protein (TLR2 [7]): higher thermal stabilization | thermal stabilization of TLR4 (TLR4 [8]): failed to induce the thermal stabilization | fluorescence intensity of Rhodamine-Pam3CSK4 (TLR2 [9]): reduced the fluorescence intensity | polarization induced by LPS and IFN-γ [10]: no effect | LPS-induced activation of BMDCs (mouse primary BMDCs): failed to reverse | percentage of CD80+ CD86+ cells (mouse primary BMDCs; Pam3CSK4, 16.6% without compound): 8.1% | activity of local myeloperoxidase (MPO) in paw tissue (C57Bl/6 mice [11]): reversed | paw swelling (measured by volume) (C57Bl/6 mice [11]): significantly reduced | weight loss (C57Bl/6 mice [12]): reduced weight loss | IL-6 in local colonic tissue (C57Bl/6 mice [12]; oral, 5 and 25 mg/kg): reduced the production | TNF-α in local colonic tissue (C57Bl/6 mice [12]; oral, 5 and 25 mg/kg): reduced the production | production of IL-6 in sepsis (C57Bl/6 mice [13]): significantly reduced the production | production of TNF-α in sepsis (C57Bl/6 mice [13]): significantly reduced the production | Cmax ([14]; ip): 208 ± 31.1 ng/mL | Tmax ([14]; ip): 0.25 ± 0.01 h | AUC ([14]; ip, AUC0‒t, intraperitoneal injection): 1790 ± 410 ng·h/mL | AUC ([14]; ip, AUC0‒∞, intraperitoneal injection): 2160 ± 600 ng·h/mL | half-life ([14]; ip, intraperitoneal injection): 9.16 ± 1.11 h | Cmax ([14]; po): 52.3 ± 5.83 ng/mL | Tmax ([14]; po): 3 ± 1 h | AUC ([14]; po, AUC0‒t, oral administration): 619 ± 84.2 ng·h/mL | AUC ([14]; po, AUC0‒∞, oral administration): 844 ± 184 ng·h/mL | half-life ([14]; po, oral administration): 11.5 ± 2.7 h | immediate toxicity (KM mice): did not seem to exhibit immediate toxicity | pathological analysis of heart, liver, spleen, lung and kidney (KM mice): no obvious organic damage

binding signal to recombinant hTLR4 protein (TLR4 [6]): exhibited the ability to bind
SMILES: CCOC(=O)C1=CCCC[C@H]1S(=O)(=O)Nc1ccc(F)cc1Cl [TAK-242, reference compound]

SMILES: COc1ccc2c(=O)oc3c(OC)cc(CCN(C)C)c4c(=O)oc1c2c34 [Taspine, reference compound]
water solubility (Water solubility): poor water solubility

SMILES: C[C@@H]1C[C@H]2[C@@H]3CCC4=CC(=O)C=C[C@]4(C)[C@@]3(F)[C@@H](O)C[C@]2(C)[C@@]1(O)C(=O)CO [dexamethasone, reference compound]
weight loss (C57Bl/6 mice [12]): reduced weight loss

SMILES: COc1ccc2c(c1)c(CC(=O)O)c(C)n2C(=O)c1ccc(Cl)cc1 [indomethacin, reference compound]
activity of local myeloperoxidase (MPO) in paw tissue (C57Bl/6 mice [11]): reversed | paw swelling (measured by volume) (C57Bl/6 mice [11]): significantly reduced

From PMC10501872 (Acta Pharmaceutica Sinica. B, 2023)
